# PubChem BioAssay
# Active and inactive are the calls of the source.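 Rule for the calls, unless noted: active = NADPH fluorescence slope more negative than the mean of all samples by about 3 SD, 99.7% confidence; inactive = the rest.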
# Columns and labels:
# [1] = inhibitors of TNFa-induced NFkB p65 translocation, primary screen, imaging, HUVEC, MLSMR starter and 10KST1 sets (AID 438;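 active = inhibition above 20% together with a positive visual image hit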;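 note: compound added about 3h40 before a 20 min TNFalpha stimulation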;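 for inhibition: signal is the nuclear over cytoplasmic p65 intensity ratio per well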); conditions: HUVEC TNFa-induced p65 nuclear translocation; cell count: measured here: nuclei count (cytotoxicity indicator), at 2.08 µM; inhibition: at 2 µM, stronger effect = higher value, 0% TNFa-plus-vehicle, 100% no-TNFa wells
# [2] = inhibitors of mutant huntingtin aggregation, primary screen, imaging, exon1htt(103Q)mCFP cells, high-content imaging (AID 483;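 active = visual image review flags a hit and inhibition of aggregation exceeds 20%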;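 note: compound exposure lasted 3 days before fixation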;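 for nuclei count: percent of the per-plate median nuclei count of sample wells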); conditions: exon1htt(103Q)mCFP cell line, aggregate imaging, at 2 µM; inhibition of aggregation: stronger effect = higher value; nuclei count: measured here: cell count, toxicity
# [3] = inhibitors of E-selectin induction by TNFa, primary screen, imaging, HUVEC, immunofluorescence, MLSMR starter and 10KST1 sets (AID 487;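 active = visually confirmed hit in the image check and inhibition above 20%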;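 for inhibition: signal is fraction of cell area covered by stained E-selectin grains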;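 for nuclei count: 100% = median nuclei count of all wells on the same plate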); conditions: HUVEC TNFalpha-induced E-selectin immunofluorescence imaging, at 2 µM; inhibition: stronger effect = higher value; nuclei count: measured here: cell number, toxicity
# [4] = target: Voltage-gated potassium channel subunit beta-2 (Rattus norvegicus) (UniProt P62483); experiment: KvBeta enzyme negative modulators, primary screen, biochemical, NADPH fluorescence (AID 622;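 active = fluorescence slope higher than the sample average by over 3 SD, cut at about -0.22 in these data, passing the limit was not always enough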;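 note: slope of raw intensity against log time taken from 70 to 1610 s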); conditions: recombinant KvBeta, 4-cyanobenzaldehyde reduction, at 10 µM, stronger effect = higher value
# Sequence of Voltage-gated potassium channel subunit beta-2 (Rattus norvegicus) (P62483 whole entry, looked up): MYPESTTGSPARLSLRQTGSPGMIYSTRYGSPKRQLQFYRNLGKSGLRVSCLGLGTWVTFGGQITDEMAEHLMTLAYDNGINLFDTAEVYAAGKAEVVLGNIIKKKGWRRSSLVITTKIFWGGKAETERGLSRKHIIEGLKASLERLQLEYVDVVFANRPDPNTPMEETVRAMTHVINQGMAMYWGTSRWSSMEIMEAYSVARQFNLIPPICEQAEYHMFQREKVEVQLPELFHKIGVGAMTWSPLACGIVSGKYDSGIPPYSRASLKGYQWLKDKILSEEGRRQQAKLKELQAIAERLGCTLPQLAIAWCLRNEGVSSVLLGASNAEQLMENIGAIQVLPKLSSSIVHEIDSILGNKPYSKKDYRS
# [5] = target: Voltage-gated potassium channel subunit beta-2 (Rattus norvegicus) (UniProt P62483); experiment: KvBeta positive modulators, primary screen, biochemical, NADPH fluorescence (AID 623); conditions: Recombinant KvBeta, NADPH fluorescence decrease slope, 10 min; at 10 µM; stronger effect = lower value;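 note: fluorescence intensity change per second fitted from 20 to 320 s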
# [6] = target: Muscarinic acetylcholine receptor M4 (Homo sapiens) (UniProt P08173); experiment: compounds altering M4/GIRK thallium flux, either direction, primary screen, M4 allosteric agonist project, cell-based, HEK293 M4/GIRK, BTC-AM (AID 625;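 active = fluorescence slope after compound addition differing from the mean of all tested samples at 99.7% confidence, mostly higher but some lower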;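 note: thallium influx through GIRK channels coupled to M4 in HEK293 cells with BTC-AM dye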); conditions: at 10 µM, actives lie on both sides
# Sequence of Muscarinic acetylcholine receptor M4 (Homo sapiens) (P08173 whole entry, looked up): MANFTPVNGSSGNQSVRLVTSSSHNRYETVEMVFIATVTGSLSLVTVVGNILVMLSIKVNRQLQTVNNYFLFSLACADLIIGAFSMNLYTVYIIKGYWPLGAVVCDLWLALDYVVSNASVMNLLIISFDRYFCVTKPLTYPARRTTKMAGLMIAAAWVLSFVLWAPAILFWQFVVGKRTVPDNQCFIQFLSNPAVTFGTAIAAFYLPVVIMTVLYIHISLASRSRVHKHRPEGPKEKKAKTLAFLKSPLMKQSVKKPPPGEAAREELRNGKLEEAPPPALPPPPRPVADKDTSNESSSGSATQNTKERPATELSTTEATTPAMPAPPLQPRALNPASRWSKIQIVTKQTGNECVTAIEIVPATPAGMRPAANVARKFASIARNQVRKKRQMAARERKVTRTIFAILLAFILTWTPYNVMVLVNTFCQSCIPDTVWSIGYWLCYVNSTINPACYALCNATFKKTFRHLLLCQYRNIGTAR
# How it was run: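 Assay system: HEK293 cells with M4 receptor and GIRK channels / Controls: carbachol and DMSO controls / Schedule: 1 h dye loading, 2 min kinetic read / Technique: kinetic fluorescence with BTC-AM dye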
# [7] = inhibitors of Sendai virus-induced IRF3 signaling, primary screen, TLR/RLR signaling modifier project, cell-based, Sendai virus stimulus, luciferase, 10K MLSCN set (AID 602276;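 active = inhibition at or above 50% at 10 µM; inactive = inhibition below 50%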;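 note: firefly luciferase from ISG56 promoter only with Renilla not read in this screen; 0% = Sendai virus plus DMSO and 100% = medium plus DMSO without virus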); conditions: HEK293 RL24 IRF3 luciferase reporter, at 10 µM, stronger effect = higher value
# [8] = inhibitors of poly I:C-induced TLR3 signaling, primary screen, cell-based, poly I:C stimulus, luciferase, 10K MLSCN set (AID 602277;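 active = inhibition of the reporter signal at or above 50%; inactive = inhibition below 50%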); conditions: HEK293-TLR3 RL24 IRF3 luciferase reporter, at 10 µM, stronger effect = higher value
SMILES,cell count [1],inhibition [1],inhibition of aggregation [2],nuclei count [2] [%],inhibition [3],nuclei count [3] [%],fluorescence slope [4],NADPH fluorescence slope [5],fluorescence slope [6],inhibition [7],inhibition [8]
Nc1cc(C(=O)O)ccc1Nc1ccc(F)c(F)c1,693,-22.9% (inactive),-0.6% (inactive),124,6.9% (inactive),96.9,-0.44 (inactive),0.000103 (inactive),0.00669 (inactive),-5.42% (inactive),-4.51% (inactive)
FC(F)(F)c1nnc2ccc(NCn3nnc4ccccc43)nn12,562,-27.6% (inactive),18.9% (inactive),85.2,16.1% (inactive),94.1,-0.434 (inactive),3.1e-05 (inactive),0.00533 (inactive),12.7% (inactive),3.14% (inactive)
CCn1c(C)nc2cc(C(=O)OC(C(F)(F)C(F)F)C(F)(F)C(F)F)ccc21,358,6% (inactive),12.2% (inactive),91.2,-20.9% (inactive),93.6,-0.557 (inactive),-2.6e-05 (inactive),0.00666 (inactive),7.52% (inactive),-180% (inactive)
Cc1cccc(N2CCN(C(=O)Cn3ccc4ccccc4c3=O)CC2)c1C,340,11% (inactive),3.8% (inactive),95.6,-4.9% (inactive),94,-0.568 (inactive),2.6e-06 (inactive),0.00591 (inactive),-3.75% (inactive),-30.8% (inactive)
CCCC1C(C#N)=C(N)Oc2n[nH]c(C(C)(C)C)c21 (centres undefined),330,-6.9% (inactive),-30.2% (inactive),102,26.6% (inactive),115,-0.571 (inactive),-3.1e-05 (inactive),0.00609 (inactive),13.9% (inactive),21.8% (inactive)
CCCC1CCC(C(=O)Nn2c(C)nc3ccccc3c2=O)CC1 (centres undefined),340,0% (inactive),-13.5% (inactive),73.2,11.4% (inactive),79,-0.472 (inactive),-2.4e-05 (inactive),0.00445 (inactive),15.6% (inactive),18.5% (inactive)
Cn1c(=O)n(C)c2cc(NC(=O)C(F)(F)F)ccc21,231,-14.4% (inactive),34.3% (active),96.5,-10.9% (inactive),103,-0.449 (inactive),-3.6e-06 (inactive),0.00534 (inactive),5.97% (inactive),17.7% (inactive)
Cc1nc2ccc(NC(=O)N3CCSCC3)cc2s1,710,-0.4% (inactive),-7.6% (inactive),111,-93.4% (inactive),96.5,-0.535 (inactive),5e-05 (inactive),0.00638 (inactive),-33.4% (inactive),-42.8% (inactive)
CC(=O)c1c(NCCc2ccccc2)cc(C)oc1=O,577,8.2% (inactive),8.3% (inactive),104,-32.4% (inactive),106,-0.259 (inactive),-2.2e-05 (inactive),0.00739 (inactive),-1.27% (inactive),11% (inactive)
O=C1CC(c2ccccc2)CC(O)=C1C=NCCCN1CCOCC1 (centres undefined),307,3.9% (inactive),22.3% (inactive),88.8,49.8% (inactive),69.3,-0.466 (inactive),-4e-06 (inactive),0.00557 (inactive),7.43% (inactive),9.1% (inactive)
O=C(NCc1ccccn1)Nc1ccc2c(c1)OCO2,415,-12.8% (inactive),-6.8% (inactive),100,3.1% (inactive),92.3,-0.459 (inactive),-1.3e-06 (inactive),0.00592 (inactive),10.3% (inactive),99.1% (active)
O=C(Cn1ccc2ccccc2c1=O)NCCC(=O)N1CCN(C(=O)c2ccco2)CC1,397,-14.1% (inactive),11.3% (inactive),98.1,9.4% (inactive),97.8,-0.503 (inactive),0.000132 (inactive),0.00733 (inactive),-0.7% (inactive),6.13% (inactive)
CC1CCCC(NC(=O)CSc2ncccc2C(=O)O)C1C (centres undefined),660,-10% (inactive),7.4% (inactive),117,-55.4% (inactive),112,-0.566 (inactive),-8.3e-06 (inactive),0.00597 (inactive),13.9% (inactive),24.3% (inactive)
S=c1[nH]c2ccc(Cl)cc2[nH]1,457,-3.8% (inactive),-4% (inactive),91.1,-78.7% (inactive),110,-0.449 (inactive),-3.7e-05 (inactive),0.00564 (inactive),21.3% (inactive),33.3% (inactive)
CC12C(=O)N(CCC(=O)O)C(=O)C1C1C=CC2C1 (centres undefined),666,23.6% (active),3.1% (inactive),99.2,7.8% (inactive),114,-0.456 (inactive),-4.5e-05 (inactive),0.00503 (inactive),17.6% (inactive),21.9% (inactive)
CC(C)CN1C(=O)c2ccc(C(=O)Nc3nccs3)cc2C1=O,513,8.1% (inactive),-20.1% (inactive),120,-335% (inactive),137,-0.586 (inactive),-2.9e-06 (inactive),0.00611 (inactive),13.3% (inactive),5.57% (inactive)
CCCc1cn(S(=O)(=O)c2ccc(OC)cc2OC)nc1N,364,-8.7% (inactive),7.3% (inactive),100,-38.9% (inactive),119,-0.537 (inactive),-3.9e-05 (inactive),0.00411 (inactive),-0.283% (inactive),5.1% (inactive)
CCN(c1ccc(OC)cc1)S(=O)(=O)c1ccc2c(c1)CCN2C(=O)CCC(=O)O,625,8.3% (inactive),-38.2% (inactive),92.1,-35.6% (inactive),115,-0.454 (inactive),2.3e-05 (inactive),0.00631 (inactive),14.1% (inactive),20.9% (inactive)
COCCCNC(=O)C1CCCN(C(=O)Nc2ccc(OC)cc2)C1 (centres undefined),675,-14.8% (inactive),-11.8% (inactive),107,52.7% (inactive),49.2,-0.315 (inactive),-5.2e-05 (inactive),0.007 (inactive),16.2% (inactive),4.9% (inactive)
